Where a name gives a salt, the structure may show the parent alone. Activity calls are given as the source filed them. The rule behind the calls is not given here.
Key:
Format in all cases: functional, cell-based
A-375 [1] = assay: Cytotoxicity against human A375 cells up to 100 uM after 48 hrs by MTT assay
Procedure, shortened: (§1)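 Cell lines obtained from a provincial disease-control centre. Compounds (HPLC-DAD purity over 95%) dissolved in DMSO and tested against the cells. Viability read by MTT colorimetric assay and expressed as IC50. Doxorubicin HCl served as positive control and compound-free medium as negative control. Each test was run three times.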

BGC-823 [2] = assay: Cytotoxicity against human BGC823 cells up to 100 uM after 48 hrs by MTT assay; procedure, shortened: as §1
KB [3] = assay: Cytotoxicity against human KB cells up to 100 uM after 48 hrs by MTT assay; procedure, shortened: as §1
HepG2 [4] = assay: Cytotoxicity against human HepG2 cells up to 100 uM after 48 hrs by MTT assay; procedure, shortened: as §1
[5] = Cytotoxicity against human GHOST-R5X4 cells after 48 hrs by MTT assay; conditions: GHOST-R5X4, 48 h; procedure, shortened: as §1
KB [6] = assay: Cytotoxicity against human KB cells after 48 hrs by MTT assay; procedure, shortened: as §1
HepG2 [7] = assay: Cytotoxicity against human HepG2 cells after 48 hrs by MTT assay; conditions: HepG2, 48 h; procedure, shortened: as §1
BGC-823 [8] = assay: Cytotoxicity against human BGC823 cells after 48 hrs by MTT assay; conditions: BGC-823, 48 h; procedure, shortened: as §1
A-375 [9] = assay: Cytotoxicity against human A375 cells after 48 hrs by MTT assay; conditions: A-375, 48 h; procedure, shortened: as §1
GHOST-R5X4 = assay: Cytotoxicity against human GHOST-R5X4 cells up to 100 uM after 48 hrs by MTT assay; procedure, shortened: as §1

SMILES	Activity (A-375 [1])	Activity (BGC-823 [2])	Activity (KB [3])	Activity (HepG2 [4])	IC50 [5]	IC50 (KB [6])	IC50 (HepG2 [7])	IC50 (BGC-823 [8])	IC50 (A-375 [9])	Activity (GHOST-R5X4)
COc1cccc2c1C(=O)c1ccc3cc(C)cc(O)c3c1C2=O	inactive	inactive	inactive	inactive	89 µM	–	–	–	–	–
C[C@@]1(O)Cc2ccc3c(c2C(=O)[C@@H]1O)C(=O)c1cccc(O)c1C3=O	inactive	inactive	inactive	inactive	37.6 µM	–	–	–	–	–
COC(=O)C(O)C(C)(O)Cc1ccc2c(c1O)C(=O)c1cccc(O)c1C2=O (centres undefined)	inactive	–	inactive	–	–	–	–	–	–	–
Cc1cc(O[C@@H]2O[C@@H](C)[C@H](O)[C@@H](O)[C@H]2O)c2c3c(c(O)cc2c1)C(=O)c1c(O)cccc1C3=O	inactive	–	inactive	–	–	–	–	–	–	–
COc1cccc2c1C(=O)c1c(O)c3c(c(O)c1C2=O)C[C@@](O)(C(=O)CO)C[C@@H]3O[C@H]1C[C@H](N)[C@H](O)[C@H](C)O1 [DOXORUBICIN HYDROCHLORIDE]	–	–	–	–	5.73 µM	0.01 µM	1.11 µM	0.01 µM	0.73 µM	–
C[C@H]1O[C@H](O[C@]23C(=O)[C@@H](O)[C@](C)(O)C[C@@]2(O)C=CC2=C3C(=O)c3cccc(O)c3C2=O)CC[C@H]1O [SAKYOMICIN A]	inactive	–	inactive	–	–	–	34.9 µM	15.1 µM	–	inactive
C[C@H]1O[C@H](O[C@]23C(=O)C[C@](C)(O)C[C@@]2(O)C=CC2=C3C(=O)c3cccc(O)c3C2=O)CC[C@H]1O [SAKYOMICIN C]	–	–	inactive	–	14 µM	–	17.4 µM	11 µM	17.5 µM	–
C[C@]1(O)CC(=O)c2c(ccc3c2C(=O)c2cccc(O)c2C3=O)C1 [TETRANGOMYCIN]	inactive	–	–	inactive	17.7 µM	23.7 µM	–	36.1 µM	–	–

— ChEMBL document CHEMBL2203202, “Angucyclines from an insect-derived actinobacterium Amycolatopsis sp. HCa1 and their cytotoxic activity” (Bioorg Med Chem Lett, 2012)
